Assay results from different studies.
Lines come from different studies, so protocols differ.
Target: Serine/threonine-protein kinase N1 (PKN1, Homo sapiens, UniProt Q16512)

c1cnn2ncc(-c3ccnc(N4CCC45COC5)n3)c2c1
remaining binding (binding; 1 µM): 87%

COc1ccc2c(c1)O[C@@H](c1ccc(OC)c(OC)c1)C[C@H]2NC(=O)C1(c2ccc3c(c2)OC(F)(F)O3)CC1
remaining binding (cell-free assay; competition with immobilised ligand; 1 µM): 96%

CC1CCCN1c1nccc(-c2cnn3ncccc23)n1 (stereo not shown)
remaining binding (binding; 1 µM): 100%

CCN1CCN(Cc2ccc(C(=O)Nc3ccc(C)c(Oc4ccc5c(c4)CC(=O)N5)c3)cc2C(F)(F)F)CC1
remaining binding (binding; competition with immobilised ligand; 1 µM): 100%

C[C@@H]1CCN(c2nccc(-c3cnn4ncccc34)n2)C1
remaining binding (binding; 1 µM): 84%

C=CC(=O)N1CCC(C(=O)NCC(=O)N2CCN(c3nc(-c4cnc(N)nc4C(F)F)nc(N4CCOCC4)n3)CC2)CC1
remaining binding (binding; competition with immobilised ligand; 1 µM): 83%

C[C@@H](c1ccc(-n2cnc3c(N)ncnc32)cc1)N1CCc2nn(C)c(Cc3ccccc3)c2C1=O
remaining binding (binding; competition with immobilised ligand; 0.1 µM): 98%

CN(CCCC(F)(F)F)c1nccc(-c2cnn3ncccc23)n1
remaining binding (binding; 1 µM): 100%

Cc1cnc(Nc2ccc(C(=O)N3CCC(N4CCCC4)CC3)cc2)nc1-c1cc2ccccc2s1
remaining binding (binding; competition with immobilised ligand; 1 µM): 1.2%

Nc1ncc2c(n1)-c1c([nH]c3ccc(C#CC4CC4)cc13)CCCC2
remaining binding (binding; competition with immobilised ligand; 1 µM): 78%

CN(c1nccc(-c2cnn3ncccc23)n1)C1CC1
remaining binding (binding; 1 µM): 100%

CNC(=O)Nc1ccc2c(c1)[C@@]1(CC2)OC(=O)N(CC(=O)N(Cc2ccc(F)cc2)[C@@H](C)C(F)(F)F)C1=O
remaining binding (cell-free assay; competition with immobilised ligand; 1 µM): 98%

COc1cnc(Nc2cccc(S(N)(=O)=O)c2)nc1N1CCN(c2ccccc2)CC1
remaining binding (binding; competition with immobilised ligand; 1 µM): 82%

N[C@@H]1CCN(c2nccc(-c3cnn4ncccc34)n2)C1
remaining binding (binding; 1 µM): 93%

CC1=C(C#N)C(c2ccc3c(c2)c(NC(=O)c2ccccc2C)nn3C)C(C#N)=C(C)N1
remaining binding (cell-free assay; competition with immobilised ligand; 1 µM): 78%

O=C(c1ccc(Nc2nccc(-c3cc4ccccc4s3)n2)cc1)N1CCC(N2CCCC2)CC1
remaining binding (binding; competition with immobilised ligand; 1 µM): 12%

C[C@H](c1ccc(F)cc1)N(Cc1cccc(C(=O)O)c1)C(=O)c1cnc2ccccc2c1
remaining binding (cell-free assay; competition with immobilised ligand; 1 µM): 100%

O=C(Nc1c[nH]nc1C(=O)NC1CCNCC1)c1cc(F)cc(F)c1
remaining binding (binding; competition with immobilised ligand; 1 µM): 100%

O=C(Nc1cnc(Oc2ccc(F)cc2)nc1)N1CCc2ncccc2[C@@H]1c1ccc(F)cc1
remaining binding (cell-free assay; competition with immobilised ligand; 1 µM): 95%

c1cncc(-c2cccc(Nc3nccc(NC4CCCCC4)n3)c2)c1
remaining binding (binding; competition with immobilised ligand; 10 µM): 64%

O=C(NCCCN1CCOCC1)c1ccc(Nc2nccc(-c3cc4ccccc4s3)n2)cc1
remaining binding (binding; competition with immobilised ligand; 1 µM): 37%

O=C(NS(=O)(=O)c1ccc(NCC2CCOCC2)c([N+](=O)[O-])c1)c1ccc(N2CCN(Cc3ccc(C(F)(F)F)cc3-c3ccc(Cl)cc3)CC2)cc1Oc1cnc2[nH]ccc2c1
remaining binding (cell-free assay; competition with immobilised ligand; 1 µM): 100%
